Reference: PMC8865112 (Journal of Enzyme Inhibition and Medicinal Chemistry, 2022)

Key:
A549/DDP [1] = test: CCK-8 cell growth and sensitisation to DDP; type: cell-based, human
How it was run: (§1)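 Exponential-phase cells were trypsinised, diluted to 5 × 10^7/l and plated, then cultured 24 h at 37 °C. Test compound was added where indicated (DMF <0.2%), and DDP (saline stock 5.0 mM) was added 1 h later. After 72 h at 37 °C, CCK-8 was applied for 2 h and A450 was read. Live cells were calculated as % of the no-DDP, no-inhibitor control. Done in triplicate.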

SGC7901/DDP [2] = test: CCK-8 cell growth and sensitisation to DDP; type: cell-based, human
How it was run: as §1

SK-OV-3/DDP = test: CCK-8 cell growth and sensitisation to DDP; type: cell-based, human; conditions: SK-OV-3/DDP cells versus SK-OV-3 cells
How it was run: as §1

COC1/DDP = test: CCK-8 cell growth and sensitisation to DDP; type: cell-based, human
How it was run: as §1

A549/DDP [3] = test: Apoptosis percentages; type: cell-based, human; conditions: DDP alone 2.0 μM, EDEA alone 1.0 and 2.0 μM
SGC7901/DDP [4] = test: Apoptosis percentages; type: cell-based, human; conditions: DDP alone 2.0 μM, EDEA alone 1.0 and 2.0 μM
drug-resistant cancers = conditions: cited from earlier work

N.N.[Cl][Pt][Cl] [DDP, cisplatin]
IC50 value of DDP in resistant versus parental cells (A549/DDP [1]): ~7 fold
IC50 value of DDP in resistant versus parental cells (SGC7901/DDP [2]): ~3 fold
IC50 value of DDP in resistant versus parental cells (SK-OV-3/DDP): ~4 fold
IC50 value of DDP in resistant versus parental cells (COC1/DDP): ~4 fold
effect of single agent on apoptosis percentages (A549/DDP [3]): did not greatly alter
effect of single agent on apoptosis percentages (SGC7901/DDP [4]): did not greatly alter

C=C(CC)C(=O)c1ccc(OCC(=O)O)c(Cl)c1Cl [EAA, ethacrynic acid]
level that sensitised drug-resistant cancers to DDP in vitro (drug-resistant cancers): ~20 µM
